Hits are enriched below; roughly 2.6% of the tested compounds scored in any of these assays.
Rce1 inh: blocks yeast Ras-converting enzyme; yeast membranes, quenched prenylated peptide cleavage fluorescence; calls only; actives 0.27% (n = 290,000); AID 2563;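 active means fall in fluorescence gain of 50% or more versus controls, with final raw signal at or below 3038400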;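 further: plate controls were neutral control wells for no effect and wells lacking membranes for full effect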
Target sequence (Q03530 whole entry, looked up): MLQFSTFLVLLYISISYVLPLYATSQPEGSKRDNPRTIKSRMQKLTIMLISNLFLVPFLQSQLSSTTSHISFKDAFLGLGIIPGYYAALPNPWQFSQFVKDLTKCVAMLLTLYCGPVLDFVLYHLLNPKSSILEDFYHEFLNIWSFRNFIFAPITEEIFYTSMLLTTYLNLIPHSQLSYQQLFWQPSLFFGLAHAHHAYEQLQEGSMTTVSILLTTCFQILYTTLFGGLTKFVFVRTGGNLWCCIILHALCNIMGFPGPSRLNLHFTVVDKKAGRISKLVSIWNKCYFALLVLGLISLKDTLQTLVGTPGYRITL
VLA-4 inh: inhibition in a human VLA-4 binding assay. P13612. VLA-4 expressing cells, ligand binding flow cytometry. inhibition, % (about 7 µM as worked out from the volumes in the protocol). actives 0.2% (n = 330,000); in the data active means inhibition above about 50%
TAAR1 agonist: human TAAR1 agonism; Q96RJ0; CHO RD-HGA16 TAAR1, Fluo-8 calcium fluorescence; vehicle wells 0%, saturating PEA agonist 100%; activation, % at 3 µM; actives 0.99% (n = 360,000);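 active means activation above the mean activation of all test compounds in the run plus 3 SD, cut at about 38% in these data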
Target sequence (Q96RJ0 whole entry, looked up): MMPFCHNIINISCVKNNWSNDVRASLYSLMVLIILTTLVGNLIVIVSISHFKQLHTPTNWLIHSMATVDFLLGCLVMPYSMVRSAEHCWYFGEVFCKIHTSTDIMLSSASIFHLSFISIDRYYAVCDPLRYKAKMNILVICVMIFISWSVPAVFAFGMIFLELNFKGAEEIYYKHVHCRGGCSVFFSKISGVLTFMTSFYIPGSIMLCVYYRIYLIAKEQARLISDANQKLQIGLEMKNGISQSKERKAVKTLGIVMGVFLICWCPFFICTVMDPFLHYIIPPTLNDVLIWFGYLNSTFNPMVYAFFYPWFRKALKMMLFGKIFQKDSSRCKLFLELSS
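Repeats: no replicates (n 1) | Material: CHO-derived RD-HGA16 cells with stable Gα16 and human TAAR1 | Technique: Kinetic Fluo-8 calcium fluorescence | Schedule: 17-24 h seeding, 75 min 37 °C dye, 30 min RT | Evaluation: % activation from peak over basal fluorescence ratio, DMSO-to-PEA scaled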
TAAR1 antag: antagonists of human TAAR1 | Q96RJ0 | CHO RD-HGA16 TAAR1, Fluo-8 calcium fluorescence, antagonist | actives 1.5% (n = 360,000) | AID 624466 | inhibition, % at 3 µM;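 active means inhibition above a per-plate cutoff, the mean inhibition of test compounds on that plate plus 3 SD, cut at about 49% in these data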;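 further: 0% = DMSO plus EC80 beta-PEA response and 100% = DMSO alone without agonist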
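Test system – hTAAR1-expressing CHO RD-HGA16 cells, Gα16-coupled · Also added – β-PEA at EC80 concentration, post-compound challenge · Compound – 3 µM, single point · Incubation – dye loading 75 min at 37 °C, then 30 min room temperature · Measured by – Fluo-8 intracellular calcium dye fluorescence, real-time kinetic reads · Benchmarks – vehicle and agonist controls · Replicates – singlicate, one well per test compound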
Platelet DG rel: platelet dense granule release activity | human platelet-rich plasma, SFLLRN dense granule ATP release, luminescence | inhibition, %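 (compounds screened at 7.5 µM in platelet-rich plasma)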 | actives 0.22% (n = 300,000) | AID 1663;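 active means mean replicate score, as percent of positive control, at or above 50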
TAAR1 ag conf: confirmation of human TAAR1 agonists; actives 82% (n = 2,400); activation, % at 3 µM; shares compounds with TAAR1 agonist; CHO RD-HGA16 TAAR1, Fluo-8 calcium fluorescence; scaled: DMSO 0%, maximal phenethylamine 100%;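 active means activation above a cutoff set at the run's mean compound activation plus 3 SD, cut at about 39% in these data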
Ga16 nonsel ag: counter-screen for TAAR1 agonists: nonselective agonists in parental cells; shares compounds with TAAR1 agonist; CHO-Ga16 parental, Fluo-8 calcium fluorescence; normalized to maximal ATP response, DMSO zero; activation, % at 3 µM; actives 50% (n = 2,400);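 active means activation above the run cutoff, the mean activation over all tested wells plus 3 SD, cut at about 12% in these data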;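 further: 0% = DMSO wells and 100% = maximal ATP response on the peak over basal ratio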
TAAR1 desensitize: counter-screen for human TAAR1 agonists: agonists that desensitize TAAR1 | CHO RD-HGA16 hTAAR1, Fluo-8 calcium, beta-PEA response inhibition | shares compounds with TAAR1 agonist | inhibition, % at 3 µM | actives 46% (n = 2,400) | AID 651951;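 active means inhibition above the run cutoff, the mean inhibition of all test compounds plus 3 SD, cut at about 49% in these data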;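 further: beta-PEA stimulus applied at its EC80; loss of beta-PEA calcium signal after compound pretreatment read as receptor desensitization; 0% = DMSO with beta-PEA at EC80 and 100% = DMSO alone without agonist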
Ga16 nonsel ant: counter-screen for TAAR1 agonists: nonselective Ga16 antagonists; shares compounds with TAAR1 agonist; CHO-Ga16 ATP-induced calcium, Fluo-8 fluorescence; inhibition, % at 3 µM; actives 39% (n = 2,400);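 active means inhibition above the plate's mean compound inhibition plus 3 SD, computed per plate, cut at about 22% in these data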;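 further: 0% = EC80 ATP with DMSO and 100% = DMSO wells without ATP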
* = called active by the depositor; i = inactive; . = not tested or not shown; + = active, no number.

SMILES	Rce1 inh	VLA-4 inh	TAAR1 agonist	TAAR1 antag	Platelet DG rel	TAAR1 ag conf	Ga16 nonsel ag	TAAR1 desensitize	Ga16 nonsel ant
O=C(N/N=C/c1ccc(O)c(O)c1)N/N=C/c1ccc(O)c(O)c1	i	5	98*	27	7	83*	-1	73*	1
CCOc1cc(/C=C2/C(=O)NN(c3cccc(Cl)c3)C2=O)ccc1O	i	0	53*	-13	3	62*	18*	17	11
CSc1ccc(Cn2nnc(C(=O)NCc3ccccc3)c2N)cc1	i	-13	98*	75*	-5	105*	48*	60*	41*
O=C(Cc1nnc(NC(=O)Nc2ccc(F)cc2)s1)Nc1ccccc1	i	7	54*	20	-9	65*	13*	68*	9
O=c1[nH]ncc(N/N=C\c2ccc(O)cc2O)c1Cl	i	-4	73*	30	16	80*	1	67*	9
CS(=O)(=O)c1nc(-c2ccccc2)cc(-c2ccccc2)c1C#N	i	2	.	.	-1	.	.	.	.
OC(COC(c1ccc(F)cc1)c1ccc(F)cc1)CN1CCCC(C(F)(F)F)C1 (stereo not drawn)	i	2	70*	38	-1	79*	3	58*	14
Cc1cc(C)c2nc(N3CCN(C)CC3)c(C#N)cc2c1	i	-2	49*	-27	2	54*	2	20	11
Cc1ccccc1OCCOC(=O)c1ccc(S(=O)(=O)N2CCCC2)cc1	.	-1	4	30	.	.	.	.	.
COc1ccc(C(=O)CC(=O)C(=O)NCCc2cccc(C)c2)cc1	i	5	84*	80*	6	94*	2	84*	0
COc1ccc(CN2CCN(c3ccc(F)cc3)CC2)c(OC)c1OC	i	6	18	-13	10	.	.	.	.
COc1ccc(CCNC(=O)Nc2ccc3nc([C@@H]4O[C@H](CO)[C@@H](O)[C@H](O)[C@H]4O)[nH]c3c2)cc1Br	.	.	0	11	.	.	.	.	.
O=C(NCC(c1ccco1)N1CCc2ccccc2C1)c1ccc(Cl)cc1 (stereo not drawn)	i	6	74*	34	4	38*	1	4	8
CC(C)C(N)c1csc(Nc2ccc(C(=O)c3ccccc3)cc2)n1 (stereo not drawn)	.	.	48*	-4	.	62*	14*	20	25*
COc1ccc(C2Nc3ccccc3C(=O)N2Cc2ccccc2)cc1OC (stereo not drawn)	i	3	0	-33	17	.	.	.	.
O=C(O)c1ccccc1C(=O)NCC(O)c1ccccc1 (stereo not drawn)	i	-2	72*	7	10	96*	2	62*	4
Cc1ccc(NS(=O)(=O)c2ccc(C(=O)NCc3ccncc3)cc2)cc1	i	7	69*	32	-1	61*	25*	46	32*
C/C(=N/NS(=O)(=O)c1ccc(C)cc1)c1c(O)c2ccccc2oc1=O	i	4	5	-26	10	.	.	.	.
COc1cccc(Nc2nc(C(N)c3ccccc3)cs2)n1 (stereo not drawn)	.	.	68*	25	.	66*	12*	41	20
COc1ccc(OC)c(CCNC(=O)Cn2sc3nc(C)cc(C)c3c2=O)c1	i	17	.	.	43	.	.	.	.
CC(NC(=O)Cc1ccc(S(=O)(=O)N2CCCCC2)cc1)c1ccccc1 (stereo not drawn)	.	4	8	-3	.	.	.	.	.
CC(=O)Nc1ccc(S(=O)(=O)N(C)CC(=O)N(C)Cc2sccc2C)cc1	.	7	4	-7	.	.	.	.	.
COc1ccc(NC(=O)CCCNC(=O)Cn2cnc3sc4c(c3c2=O)CCCC4)c(OC)c1	i	-15	3	-17	4	.	.	.	.
COc1cccc(-c2c(C(=O)N/N=C(\C)c3ccco3)nnn2-c2nonc2N)c1	i	-2	115*	17	-5	128*	88*	49*	18
COc1ccc(/C=C/C(=O)NC(=S)NNC(=O)Cc2cccs2)cc1	i	14	48*	28	1	30	19*	24	25*
SMILES	Rce1 inh	VLA-4 inh	TAAR1 agonist	TAAR1 antag	Platelet DG rel	TAAR1 ag conf	Ga16 nonsel ag	TAAR1 desensitize	Ga16 nonsel ant
CN(Cc1ccc(-n2cccn2)cc1)Cc1cn(C)nc1-c1ccccc1F	i	13	2	-23	-3	.	.	.	.
O=C(NCCc1ccccc1)c1cc2ncc(Br)cn2n1	i	-7	48*	1	-3	57*	1	22	12
Cc1cc(OCC(=O)NNC(=S)NC(=O)c2ccc(Br)o2)ccc1Cl	i	-10	121*	66*	.	98*	73*	75*	56*
C#CCOC(=O)CCC(=O)NCCc1ccccc1	i	-1	63*	77*	-3	84*	4	97*	11
Cc1cnc(CN(C)C(=O)CC2C(=O)NCCN2CCCc2ccccc2)[nH]1 (stereo not drawn)	i	10	1	-13	-20	.	.	.	.
Cc1c(Cl)cccc1NC(=O)Cc1ccc([N+](=O)[O-])cc1	i	-10	56*	18	0	31	17*	15	13
CCCCn1c(NC(=O)c2ccc(F)cc2)c(C#N)c2nc3ccccc3nc21	i	-327	.	.	-1	.	.	.	.
CCN(CC)C(=O)c1cccc(-c2csc(C(O)c3ccc(OC)cc3)n2)c1 (stereo not drawn)	.	.	8	28	.	.	.	.	.
COC(=O)CCNC(=O)c1ccc2nc(Cc3ccc(OC)c(OC)c3)oc2c1	i	8	4	-7	15	.	.	.	.
COC(=O)[C@@H](Cc1ccccc1)NC(=O)Cn1cnc2c(SC)nc(N)nc21	.	36	0	22	.	.	.	.	.
Cc1[nH]c2ccccc2c1CN1CCN(c2ccccn2)CC1	i	0	6	-11	-8	.	.	.	.
Cc1ccc(-n2nc3c(=O)n(CC(=O)NCCc4ccccc4C)nc(C)c3c2C)cc1	i	10	.	.	-13	.	2	.	7
CSc1ccc(CN(C)C(=O)c2ccc(S(=O)(=O)Nc3c(C)n(C)n(-c4ccccc4)c3=O)cc2)cc1	.	.	-3	-5	.	.	.	.	.
COc1ccc(-c2cc(C(=O)NCc3ccco3)c3ccccc3n2)cc1OC	i	-5	9	39	6	.	.	.	.
